Converted amounts (≈) assume the structure as drawn. The source made the active and inactive calls. The calls are words filed in the database; no cut-off is given here.
Assays:
[1] = Ratio of AUC (0 to 24 hrs) in lung in vancomycin intermediate Staphylococcus aureus infected ddY mouse at 100 mg/kg, ip BID to MIC for methicillin-resistant Staphylococcus aureus
[2] = Half life in serum of methicillin-resistant Staphylococcus aureus infected ddY mouse at 100 mg/kg, ip administered 1 day post infection by fluorescence polarization immunoassay; type: ADME, organism-based; parameters: dose 100 mg/kg, route intraperitoneal
Procedure, shortened: (§1)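 Single 100 mg/kg i.p. dose given 1 day after i.v. MRSA NUMR101 agar-bead infection. Mice killed 5, 15, 30, 60, 90, 120 min after dosing, n = 3 per time point. Serum and saline lung homogenate stored at –80°C. Assayed by fluorescence polarization immunoassay (detection limit 2 µg/ml) against standard curves in pooled murine serum or lung homogenate. Parameters by moment analysis.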

[3] = Half life of free unbound fraction in serum of methicillin-resistant Staphylococcus aureus infected ddY mouse at 100 mg/kg, ip administered 1 day post infection by fluorescence polarization immunoassay; type: ADME, organism-based; parameters: dose 100 mg/kg, route intraperitoneal
Procedure, shortened: as §1

[4] = AUC (0 to infinity) in serum of methicillin-resistant Staphylococcus aureus infected ddY mouse at 100 mg/kg, ip administered 1 day post infection by fluorescence polarization immunoassay; type: ADME, organism-based; parameters: time infinity, dose 100 mg/kg, route intraperitoneal
Procedure, shortened: as §1

Staphylococcus aureus [5] = assay: Antibacterial activity against methicillin-resistant Staphylococcus aureus NUMR101 infected in ddY mouse assessed as viable bacteria in lungs at 100 mg/kg, ip administered 1 day postinfection (Rvb=8.42 +/- 0.50 log CFU/ml); type: functional; details: route intraperitoneal
[6] = Half life in lung of methicillin-resistant Staphylococcus aureus infected ddY mouse at 100 mg/kg, ip administered 1 day post infection by fluorescence polarization immunoassay; type: ADME, organism-based; parameters: dose 100 mg/kg, route intraperitoneal
Procedure, shortened: as §1

Serum [7] = assay: Protein binding in serum of methicillin-resistant Staphylococcus aureus infected ddY mouse at 100 mg/kg, ip; type: ADME, organism-based; parameters: dose 100 mg/kg, route intraperitoneal; details: in vivo
[8] = AUC (0 to infinity) in lung of methicillin-resistant Staphylococcus aureus infected ddY mouse at 100 mg/kg, ip administered 1 day post infection by fluorescence polarization immunoassay; type: ADME, organism-based; parameters: time infinity, dose 100 mg/kg, route intraperitoneal
Procedure, shortened: as §1

Staphylococcus aureus [9] = assay: Antibacterial activity against vancomycin-intermediate Staphylococcus aureus Mu50 infected in ddY mouse assessed as viable bacteria in lungs at 100 mg/kg, ip administered 1 day postinfection measured after 3 days (Rvb=9.64 +/- 0.63 log CFU/ml); type: functional; details: route intraperitoneal
Serum [10] = assay: fCmax in serum of methicillin-resistant Staphylococcus aureus infected ddY mouse at 100 mg/kg, ip administered 1 day post infection by fluorescence polarization immunoassay; type: ADME, organism-based; parameters: dose 100 mg/kg, route intraperitoneal; details: in vivo, 24 h
Procedure, shortened: as §1

Staphylococcus aureus [11] = assay: Antibacterial activity against vancomycin intermediate Staphylococcus aureus Mu50 by broth microdilution method; type: functional
Procedure, shortened: (§2)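 Broth microdilution in Mueller-Hinton II broth. Inoculum 5 x 10^5 CFU/ml. Drugs dissolved in sterile water just before use.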

Staphylococcus aureus [12] = assay: Antibacterial activity against vancomycin-intermediate Staphylococcus aureus Mu50 infected in ddY mouse assessed as survival of the mouse at 100 mg/kg, ip administered 1 day postinfection measured after 10 days; type: functional; details: route intraperitoneal
Procedure, shortened: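 Cyclophosphamide-pretreated (100 mg/kg, days −3 and −1) ddY mice infected i.v. with Mu50 agar beads at 2 x 10^9 to 4 x 10^9 CFU/ml. Treated 100 mg/kg i.p. b.i.d. from day 1 for 10 days. Survival recorded daily for 10 days, n = 10, Kaplan-Meier curves.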

[13] = Cmax in lung of methicillin-resistant Staphylococcus aureus infected ddY mouse at 100 mg/kg, ip administered 1 day post infection by fluorescence polarization immunoassay; type: ADME, organism-based; parameters: dose 100 mg/kg, route intraperitoneal
Procedure, shortened: as §1

Serum [14] = assay: fAUC (0 to infinity) in serum of methicillin-resistant Staphylococcus aureus infected ddY mouse at 100 mg/kg, ip administered 1 day post infection by fluorescence polarization immunoassay; type: ADME, organism-based; parameters: dose 100 mg/kg, route intraperitoneal; details: in vivo, 24 h
Procedure, shortened: as §1

[15] = Cmax in serum of methicillin-resistant Staphylococcus aureus infected ddY mouse at 100 mg/kg, ip administered 1 day post infection by fluorescence polarization immunoassay; type: ADME, organism-based; parameters: dose 100 mg/kg, route intraperitoneal
Procedure, shortened: as §1

[16] = fT>MIC in serum in vancomycin intermediate Staphylococcus aureus infected ddY mouse at 100 mg/kg, ip BID by paper disk bioassay method; type: functional; details: route intraperitoneal
[17] = AUC (0 to infinity) in serum of methicillin-resistant Staphylococcus aureus infected ddY mouse at 100 mg/kg, ip administered 1 day post infection by paper disk bioassay method; type: ADME, organism-based; parameters: time infinity, dose 100 mg/kg, route intraperitoneal
Procedure, shortened: (§3)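 MRSA-infected mice, one day post-inoculation, received a single 100 mg/kg i.p. dose. Serum and lung homogenate collected at 5–120 min, n = 3 per time point. Paper disk bioassay with Bacillus subtilis ATCC 6633, triplicate, 50 µl sample. Detection limits 0.07 µg/ml (serum) and 0.12 µg/ml (lung). Standards in pooled murine matrix, linear-regression curves. Moment analysis.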

[18] = T>MIC in lung in vancomycin intermediate Staphylococcus aureus infected ddY mouse at 100 mg/kg, ip BID by paper disk bioassay method; type: functional; details: route intraperitoneal
Serum [19] = assay: fCmax in serum of methicillin-resistant Staphylococcus aureus infected ddY mouse at 100 mg/kg, ip administered 1 day post infection by paper disk bioassay method; type: ADME, organism-based; parameters: dose 100 mg/kg, route intraperitoneal; details: in vivo, 24 h
Procedure, shortened: as §3

Staphylococcus aureus [20] = assay: Antibacterial activity against vancomycin intermediate Staphylococcus aureus Mu50 infected in ddY mouse assessed as decrease in lung inflammation at 100 mg/kg, ip after 3 days; type: functional, organism-based; parameters: dose 100 mg/kg
Procedure, shortened: (§4)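 Mice pretreated with cyclophosphamide (100 mg/kg, days −3 and −1) and infected i.v. with Mu50 agar beads (4 x 10^7 to 6 x 10^7 CFU/ml). Given 100 mg/kg i.p. b.i.d. for 3 days, then sacrificed. Lungs fixed in formalin and stained with H&E. Abscesses counted per slice, lung area by cross-section paper, n = 3.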

[21] = Half life of free unbound fraction in serum of methicillin-resistant Staphylococcus aureus infected ddY mouse at 100 mg/kg, ip administered 1 day post infection by paper disk bioassay method; type: ADME, organism-based; parameters: dose 100 mg/kg, route intraperitoneal
Procedure, shortened: as §3

[22] = Cmax in serum of methicillin-resistant Staphylococcus aureus infected ddY mouse at 100 mg/kg, ip administered 1 day post infection by paper disk bioassay method; type: ADME, organism-based; parameters: dose 100 mg/kg, route intraperitoneal
Procedure, shortened: as §3

[23] = Half life in lung of methicillin-resistant Staphylococcus aureus infected ddY mouse at 100 mg/kg, ip administered 1 day post infection by paper disk bioassay method; type: ADME, organism-based; parameters: dose 100 mg/kg, route intraperitoneal
Procedure, shortened: as §3

[24] = Half life in serum of methicillin-resistant Staphylococcus aureus infected ddY mouse at 100 mg/kg, ip administered 1 day post infection by paper disk bioassay method; type: ADME, organism-based; parameters: dose 100 mg/kg, route intraperitoneal
Procedure, shortened: as §3

Staphylococcus aureus [25] = assay: Antibacterial activity against methicillin-resistant Staphylococcus aureus NUMR101 by broth microdilution method; type: functional
Procedure, shortened: as §2

[26] = AUC (0 to infinity) in lung of methicillin-resistant Staphylococcus aureus infected ddY mouse at 100 mg/kg, ip administered 1 day post infection by paper disk bioassay method; type: ADME, organism-based; parameters: dose 100 mg/kg, route intraperitoneal, time infinity
Procedure, shortened: as §3

[27] = T>MIC in serum in vancomycin intermediate Staphylococcus aureus infected ddY mouse at 100 mg/kg, ip BID by paper disk bioassay method; type: functional; details: route intraperitoneal
[28] = T>MIC in lung of methicillin-resistant Staphylococcus aureus infected ddY mouse at 10 mg/kg, ip BID by paper disk bioassay method; type: functional; details: route intraperitoneal
[29] = Cmax in lung of methicillin-resistant Staphylococcus aureus infected ddY mouse at 100 mg/kg, ip administered 1 day post infection by paper disk bioassay method; type: ADME, organism-based; parameters: dose 100 mg/kg, route intraperitoneal
Procedure, shortened: as §3

[30] = T>MIC in serum of methicillin-resistant Staphylococcus aureus infected ddY mouse at 10 mg/kg, ip BID by paper disk bioassay method; type: functional; details: route intraperitoneal
Serum [31] = assay: fAUC (0 to infinity) in serum of methicillin-resistant Staphylococcus aureus infected ddY mouse at 100 mg/kg, ip administered 1 day post infection by paper disk bioassay method; type: ADME, organism-based; parameters: dose 100 mg/kg, route intraperitoneal; details: in vivo, 24 h
Procedure, shortened: as §3

Staphylococcus aureus [32] = assay: Antibacterial activity against vancomycin intermediate Staphylococcus aureus Mu50 infected in ddY mouse assessed as decrease in lung abscesses at 100 mg/kg, ip after 3 days; type: functional, organism-based; parameters: dose 100 mg/kg
Procedure, shortened: as §4

[33] = fT>MIC in serum of methicillin-resistant Staphylococcus aureus infected ddY mouse at 10 mg/kg, ip BID by paper disk bioassay method; type: functional; details: route intraperitoneal

SMILES: CN[C@H](CC(C)C)C(=O)N[C@H]1C(=O)N[C@@H](CC(N)=O)C(=O)N[C@H]2C(=O)N[C@H]3C(=O)N[C@H](C(=O)N[C@H](C(=O)O)c4cc(O)cc(O)c4-c4cc3ccc4O)[C@H](O)c3ccc(c(Cl)c3)Oc3cc2cc(c3O[C@@H]2O[C@H](CO)[C@@H](O)[C@H](O)[C@H]2O[C@H]2C[C@](C)(N)[C@H](O)[C@H](C)O2)Oc2ccc(cc2Cl)[C@H]1O [VANCOMYCIN]
- AUC0-24/MIC at 10 mg/kg [1]: 31.8 µg/mL
- half-life [2]: 2.95 h
- half-life [3]: 2.95 h
- AUC(0-inf) [4]: 261 µg·h/mL
- CFU/ml (Staphylococcus aureus [5]): 5.29 log CFU/ml
- half-life [6]: 1.72 h
- Activity (Serum [7]): 25%
- AUC(0-inf) [8]: 127 µg·h/mL
- CFU/ml (Staphylococcus aureus [9]): 8.72 log CFU/ml
- fCmax (Serum [10]): 45.6 µg/mL
- MIC (Staphylococcus aureus [11]): 8 µg/mL (≈ 5.52 µM)
- Activity (Staphylococcus aureus [12]): 20%
- Cmax [13]: 38500 ng/mL
- fAUC (Serum [14]): 196 µg·h/mL
- Cmax [15]: 60800 ng/mL

SMILES: C[C@H]1C=C(c2csc(SC3=C(C(=O)O)N4C(=O)[C@H]([C@@H](C)O)[C@H]4[C@H]3C)n2)CN1 [RAZUPENEM]
- fT>MIC [16]: 23.6
- AUC(0-inf) [17]: 127 µg·h/mL
- fT>MIC [18]: 20.3
- fCmax (Serum [19]): 25.81 µg/mL
- Activity (Staphylococcus aureus [20]): Active
- CFU/ml (Staphylococcus aureus [5]): 5.5 log CFU/ml
- half-life [21]: 0.84 h
- Cmax [22]: 108000 ng/mL
- half-life [23]: 0.61 h
- half-life [24]: 0.84 h
- Activity (Serum [7]): 76%
- CFU/ml (Staphylococcus aureus [9]): 7.42 log CFU/ml
- MIC (Staphylococcus aureus [25]): 2 µg/mL (≈ 4.91 µM)
- AUC(0-inf) [26]: 28.4 µg·h/mL
- fT>MIC [27]: 28.2
- MIC (Staphylococcus aureus [11]): 2 µg/mL (≈ 4.91 µM)
- fT>MIC [28]: 0
- Cmax [29]: 18000 ng/mL
- Activity (Staphylococcus aureus [12]): 70%
- fT>MIC [30]: 16.9
- fAUC (Serum [31]): 30.6 µg·h/mL
- Activity (Staphylococcus aureus [32]): Active
- fT>MIC [33]: 2.9

— ChEMBL document CHEMBL1255367, “Potency of SMP-601, a novel carbapenem, in hematogenous murine bronchopneumonia caused by methicillin-resistant and vancomycin-intermediate Staphylococcus aureus” (Antimicrob Agents Chemother, 2008)
